Consider twelve compounds from article PMC2810129 (Journal of medicinal chemistry, 2009).

Data set [1] concerns J774 murine monocyte-like macrophage line (subclone G8). Put plainly: Toxicity assay. The data set is classed as cell-based.
The target in data set [2] is T1, PfKASIII (Plasmodium falciparum, UniProt O77078). The data set is described as follows: PfKASIII inhibitor screen. The data set is classed as biochemical.
In another data set the test system is P. falciparum parasites. The data set is described as follows: In vitro malaria growth inhibition assay, strain not specified or both strains. The data set is classed as cell-based, Plasmodium falciparum. The settings on record: drug resistant and sensitive parasites. In short, it runs like this: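 P. falciparum D6 (chloroquine-sensitive, Sierra Leone I) and W2 (chloroquine-resistant, Indochina I) clones were cultured under 90% N2/5% O2/5% CO2 with 10% human serum and 6% haematocrit A+ red cells. Cultures at 3% parasitaemia with ≥70% rings were put on predosed plates for 24 h. [3H]-hypoxanthine was then added for 18 h, and cells were harvested and counted. IC50 was taken from a four-parameter nonlinear regression.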

In data set [3] the target is T1, PfKASIII. The following applies: read-out: PfKASIII IC50; cited from earlier work.
For another data set, the system named is bacterial KAS enzymes. The settings on record: cited from earlier work.

Read-outs that look alike come from different tables or passages of the source.

In the case of `NC1CCC(S(=O)(=O)c2cc(O)c3ccccc3c2O)CC1` (stereo not drawn) [Compound 3b], the “toxicity against the mammalian cell line (in words)” value (shortened to “toxicity”) in data set [1] is recorded as “little toxicity”.

For `CCCCS(=O)(=O)CCOC(=O)c1ccc([N+](=O)[O-])cc1` [Compound 3r], the “PfKASIII inhibition (in words)” value at PfKASIII [2] is “potent inhibitors of PfKASIII”. In addition, in the data set with P. falciparum parasites, the “antimalarial activity / parasite growth inhibition (in words)” value is listed as “fail to inhibit parasite growth”. Besides, in data set [1], the “toxicity” value is on record as “significant toxicity”.

For `O=[N+]([O-])c1c(Cl)sc(Cl)c1S(=O)(=O)Nc1ccc(C(F)(F)F)cc1` [Compound 2g], the “antimalarial activity / parasite growth inhibition (in words)” value in the data set with P. falciparum parasites is listed as “modest activity”.

As for `Cc1ccc(S/C=C/S(=O)(=O)Cc2ccccc2)cc1` [Compound 3n], the “toxicity” value in data set [1] is “significant toxicity”.

As to `Cc1ccc(S(=O)(=O)c2cc(O)c3ccccc3c2O)cc1` [Compound 3a], in data set [1], the “toxicity” value is “little toxicity”.

With `C=C/C(C)=C/[C@@]1(C)SC(=O)C(C)=C1O` [Thiolactomycin], the concentration for half-maximal inhibition (IC50) on PfKASIII [3] is over 330 µM. Also, the “in vivo IC50, bacterial KAS enzymes” value in the data set with bacterial KAS enzymes is 75 µM.

As to `COc1ncnc(NS(=O)(=O)c2ccc(N)cc2)c1OC` [Compound 2c], on PfKASIII [2], the IC50 is over 1000 µM and the “PfKASIII inhibition (in words)” value is “failed to inhibit PfKASIII at the highest concentration tested”. The “antimalarial activity / parasite growth inhibition (in words)” value in the data set with P. falciparum parasites was “robust antimalarial activity”.

As for `C/C=C/CCCCCCCC(=O)NS(=O)(=O)c1ccc(N)cc1` [Compound 2e], at PfKASIII [2], the half-maximal inhibitory concentration (IC50) was over 1000 µM and the “PfKASIII inhibition (in words)” value was “failed to inhibit PfKASIII at the highest concentration tested”.

In the case of `O=S(=O)(Nc1cccc(Cl)c1)c1ccccc1` [Compound 2b], the “toxicity” value in data set [1] is given as “significant toxicity”.

For `Nc1ccc(S(=O)(=O)c2cc(O)c3ccccc3c2O)c(Cl)c1` [Compound 3c], the “PfKASIII inhibition (in words)” value at PfKASIII [2] is “the most potent compound within the class of sulfonyls”.

Consider `c1ccc(SSc2ccccc2)cc1` [Compound 1d], for which the “toxicity” value in data set [1] is listed as “little toxicity”.

For `CC(C)c1ccc(S(=O)(=O)c2ccc(C(C)C)cc2)cc1` [Compound 3g], the “toxicity” value in data set [1] is “significant toxicity”.

As usually defined, the IC50 is the concentration that gives 50% inhibition.
